Measured values as given in ChEMBL document CHEMBL1671679, “Lack of pharmacokinetic interaction between amdoxovir and reduced- and standard-dose zidovudine in HIV-1-infected individuals” (Antimicrob Agents Chemother, 2010).
Values belong to the molecule of their own block, whether it stands above or below them.

Legend:
[1] = species on record: Homo sapiens; assay: Ratio of AUC (0 to 12 hrs) in HIV-1 infected patient on day 10 to AUC ( 0 to 12 hrs) in HIV-1 infected patient on day 1; assay type: ADME, organism-based; conditions: in vivo
Outline: (§1)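 Untreated Hispanic HIV-infected adults (VL ≥5,000 copies/ml, CD4 ≥200 cells/mm3) dosed orally b.i.d. Plasma sampled 0–12 h after first dose (day 1) and 0–48 h after last dose (day 10) into DCF-containing EDTA tubes, stored −80°C. ZDV measured by validated LC-MS/MS (linear 2–5,000 ng/ml). Noncompartmental analysis assuming extravascular input. Accumulation taken as AUCτ (τ = 12 h) day 10 / AUCτ day 1, as geometric means.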

[2] = Drug level in HIV-1 infected patient urine assessed as zidovudine-5-O-glucoronide level at 200 mg, po bid on day 10 coadministered with 500 mg, po bid amdoxovir by LC-MS/MS analysis; assay type: ADME, organism-based; conditions: human, in vivo
Outline: (§2)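 At steady state (day 10), urine collected over one 12-h dose interval was analyzed by LC-MS/MS for AMDX, DXG, ZDV and ZDV-5′-O-glucuronide. Samples were diluted 100-fold, and the assay was linear from 1 to 500 μg/ml. Results are expressed as percentage of the dose recovered as each analyte (geometric means). Subjects were untreated HIV-1-infected adults.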

[3] = test system: Homo sapiens; assay: Ratio of AUC (0 to 12 hrs) in HIV-1 infected patient at 300 mg, po bid on day 10 coadministered with 500 mg, po bid amdoxovir to AUC (0 to 12 hrs) in HIV-1 infected patient at 300 mg, po bid on day 1 coadministered with 500 mg, po bid amdoxovir; assay type: ADME, organism-based; conditions: in vivo; outline: as §1
[4] = Tmax in HIV-1 infected patient at 200 mg, po bid on day 10 coadministered with 500 mg, po bid amdoxovir by LC-MS/MS analysis; assay type: ADME, organism-based; conditions: human, in vivo
Outline: (§3)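 Untreated Hispanic HIV-infected adults (VL ≥5,000 copies/ml, CD4 ≥200 cells/mm3) dosed orally b.i.d. for 10 days. Methanol extraction with internal standard, then LC-MS/MS for ZDV. Noncompartmental steady-state Tmax reported as geometric mean.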

[5] = Half life in HIV-1 infected patient at 200 mg, po bid on day 10 coadministered with 500 mg, po bid amdoxovir by LC-MS/MS analysis; assay type: ADME, organism-based; conditions: human, in vivo
Outline: (§4)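 Untreated Hispanic HIV-1-infected adults (viral load ≥5,000 copies/ml, CD4 ≥200 cells/mm3). Blood was drawn into DCF-containing EDTA tubes on day 1 (0–12 h) and on day 10 (0–48 h post last dose), then stored at −80°C. Plasma was methanol-extracted with an internal standard and run by LC-MS/MS (2–3,000 ng/ml AMDX/DXG; 2–5,000 ng/ml ZDV). Noncompartmental analysis assumed extravascular input; τ = 12 h; geometric means reported; accumulation was taken as AUCτ day 10/day 1.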

[6] = Apparent oral clearance in HIV-1 infected patient at 300 mg, po bid on day 10 coadministered with 500 mg, po bid amdoxovir by LC-MS/MS analysis; assay type: ADME, organism-based; conditions: human, in vivo; outline: as §4
[7] = Apparent oral clearance in HIV-1 infected patient at 200 mg, po bid on day 10 coadministered with 500 mg, po bid amdoxovir by LC-MS/MS analysis; assay type: ADME, organism-based; conditions: human, in vivo; outline: as §4
[8] = Drug level in HIV-1 infected patient urine assessed as zidovudine-5-O-glucoronide level at 300 mg, po bid on day 10 coadministered with 500 mg, po bid amdoxovir by LC-MS/MS analysis; assay type: ADME, organism-based; conditions: human, in vivo; outline: as §2
[9] = Drug level in HIV-1 infected patient urine at 300 mg, po bid on day 10 coadministered with 500 mg, po bid amdoxovir by LC-MS/MS analysis; assay type: ADME, organism-based; conditions: human, read-out: Drug uptake; outline: as §2
[10] = Drug level in HIV-1 infected patient urine at 200 mg, po bid on day 10 coadministered with 500 mg, po bid amdoxovir by LC-MS/MS analysis; assay type: ADME, organism-based; conditions: human, read-out: Drug uptake; outline: as §2
[11] = Half life in HIV-1 infected patient on day 10 by LC-MS/MS analysis; assay type: ADME, organism-based; conditions: human, in vivo; outline: as §4
[12] = Half life in HIV-1 infected patient at 300 mg, po bid on day 10 coadministered with 500 mg, po bid amdoxovir by LC-MS/MS analysis; assay type: ADME, organism-based; conditions: human, in vivo; outline: as §4
[13] = Tmax in HIV-1 infected patient at 300 mg, po bid on day 10 coadministered with 500 mg, po bid amdoxovir by LC-MS/MS analysis; assay type: ADME, organism-based; conditions: human, in vivo; outline: as §3
[14] = Drug level in HIV-1 infected patient urine on day 10 assessed as zidovudine-5-O-glucoronide level by LC-MS/MS analysis; assay type: ADME; conditions: human, in vivo; outline: as §2
[15] = test system: Homo sapiens; assay: Ratio of AUC (0 to 12 hrs) in HIV-1 infected patient at 200 mg, po bid on day 10 coadministered with 500 mg, po bid amdoxovir to AUC (0 to 12 hrs) in HIV-1 infected patient at 200 mg, po bid on day 1 coadministered with 500 mg, po bid amdoxovir; assay type: ADME, organism-based; conditions: in vivo; outline: as §1
[16] = Apparent oral clearance in HIV-1 infected patient on day 10 by LC-MS/MS analysis; assay type: ADME, organism-based; conditions: human, in vivo; outline: as §4
[17] = Tmax in HIV-1 infected patient on day 10 by LC-MS/MS analysis; assay type: ADME, organism-based; conditions: human, in vivo; outline: as §3
[18] = Drug level in HIV-1 infected patient urine on day 10 by LC-MS/MS analysis; assay type: ADME; conditions: human, read-out: Drug uptake; outline: as §2
[19] = Half life in HIV-1 infected patient at 500 mg, po bid on day 1 by LC-MS/MS analysis; assay type: ADME, organism-based; conditions: human, in vivo; outline: as §4
[20] = Tmax in HIV-1 infected patient at 500 mg, po bid on day 10 coadministered with 300 mg, po bid zidovudine by LC-MS/MS analysis; assay type: ADME, organism-based; conditions: human, in vivo
Outline: (§5)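 Treatment-naive Hispanic HIV-1-infected adults (≥5,000 RNA copies/ml, CD4 ≥200 cells/mm3). Blood drawn after first dose on day 1 (0–12 h) and after last dose on day 10 (0–48 h) into DCF-containing EDTA tubes to block ex vivo deamination, centrifuged, plasma stored −80°C. Methanol extraction with internal standard, LC-MS/MS (linear 2–3,000 ng ml−1 for AMDX and DXG). Noncompartmental analysis assuming extravascular input; geometric means reported.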

[21] = Apparent oral clearance in HIV-1 infected patient at 500 mg, po bid on day 10 by LC-MS/MS analysis; assay type: ADME, organism-based; conditions: human, in vivo; outline: as §4
[22] = test system: Homo sapiens; assay: Ratio of AUC (0 to 12 hrs) in HIV-1 infected patient at 500 mg, po bid on day 10 coadministered with 200 mg, po bid zidovudine to AUC (0 to 12 hrs) in HIV-1 infected patient at 500 mg, po bid on day 1 coadministered with 200 mg, po bid zidovudine; assay type: ADME, organism-based; conditions: in vivo; outline: as §4
[23] = AUC (0 to 12 hrs) in HIV-1 infected patient at 500 mg, po bid on day 10 coadministered with 200 mg, po bid zidovudine by LC-MS/MS analysis; assay type: ADME, organism-based; design: dose 500 mg, time < 12 hr, route oral; conditions: human, plasma; outline: as §4
[24] = Apparent oral clearance in HIV-1 infected patient at 500 mg, po bid on day 10 coadministered with 200 mg, po bid zidovudine by LC-MS/MS analysis; assay type: ADME, organism-based; conditions: human, in vivo; outline: as §4
[25] = Half life in HIV-1 infected patient at 500 mg, po bid on day 10 coadministered with 200 mg, po bid zidovudine by LC-MS/MS analysis; assay type: ADME, organism-based; conditions: human, in vivo; outline: as §4
[26] = Cmax in HIV-1 infected patient at 500 mg, po bid on day 10 coadministered with 200 mg, po bid zidovudine by LC-MS/MS analysis; assay type: ADME, organism-based; design: dose 500 mg, route oral; conditions: human, in vivo; outline: as §4
[27] = test system: Homo sapiens; assay: Ratio of AUC (0 to 12 hrs) in HIV-1 infected patient at 500 mg, po bid on day 10 coadministered with 300 mg, po bid zidovudine to AUC (0 to 12 hrs) in HIV-1 infected patient at 500 mg, po bid on day 1 coadministered with 300 mg, po bid zidovudine; assay type: ADME, organism-based; conditions: in vivo; outline: as §4
[28] = test system: Homo sapiens; assay: Tmax in HIV-1 infected patient assessed as beta-D-dioxolane guanosine level at 500 mg, po bid on day 1 by LC-MS/MS analysis; assay type: ADME, organism-based; conditions: in vivo; outline: as §4
[29] = Cmax in HIV-1 infected patient at 500 mg, po bid on day 10 by LC-MS/MS analysis; assay type: ADME, organism-based; design: dose 500 mg, route oral; conditions: human, in vivo; outline: as §4
[30] = Tmax in HIV-1 infected patient at 500 mg, po bid on day 10 by LC-MS/MS analysis; assay type: ADME, organism-based; conditions: human, in vivo; outline: as §5
[31] = Cmax in HIV-1 infected patient at 500 mg, po bid on day 1 by LC-MS/MS analysis; assay type: ADME, organism-based; design: dose 500 mg, route oral; conditions: human, in vivo; outline: as §4
[32] = test system: Homo sapiens; assay: Ratio of AUC (0 to 12 hrs) in HIV-1 infected patient at 500 mg, po bid on day 10 to AUC (0 to 12 hrs) in HIV-1 infected patient at 500 mg, po bid on day 1; assay type: ADME, organism-based; conditions: in vivo; outline: as §4
[33] = Half life in HIV-1 infected patient at 500 mg, po bid on day 10 by LC-MS/MS analysis; assay type: ADME, organism-based; conditions: human, in vivo; outline: as §4
[34] = Tmax in HIV-1 infected patient at 500 mg, po bid on day 10 coadministered with 200 mg, po bid zidovudine by LC-MS/MS analysis; assay type: ADME, organism-based; conditions: human, in vivo; outline: as §5
[35] = Tmax in HIV-1 infected patient at 500 mg, po bid on day 1 by LC-MS/MS analysis; assay type: ADME, organism-based; conditions: human, in vivo; outline: as §5
[36] = AUC (0 to 12 hrs) in HIV-1 infected patient at 500 mg, po bid on day 10 by LC-MS/MS analysis; assay type: ADME, organism-based; design: dose 500 mg, time < 12 hr, route oral; conditions: human, plasma; outline: as §4
[37] = AUC (0 to 12 hrs) in HIV-1 infected patient at 500 mg, po bid on day 10 coadministered with 300 mg, po bid zidovudine by LC-MS/MS analysis; assay type: ADME, organism-based; design: dose 500 mg, time < 12 hr, route oral; conditions: human, plasma; outline: as §4
[38] = Apparent oral clearance in HIV-1 infected patient at 500 mg, po bid on day 10 coadministered with 300 mg, po bid zidovudine by LC-MS/MS analysis; assay type: ADME, organism-based; conditions: human, in vivo; outline: as §4
[39] = Cmax in HIV-1 infected patient at 500 mg, po bid on day 10 coadministered with 300 mg, po bid zidovudine by LC-MS/MS analysis; assay type: ADME, organism-based; design: dose 500 mg, route oral; conditions: human, in vivo; outline: as §4
[40] = Half life in HIV-1 infected patient at 500 mg, po bid on day 10 coadministered with 300 mg, po bid zidovudine by LC-MS/MS analysis; assay type: ADME, organism-based; conditions: human, in vivo; outline: as §4

Ratio AUC [1]: 1.21
Drug uptake [2]: 61.87%
Ratio AUC [3]: 0.86
Tmax [4]: 30 min
half-life [5]: 150 min
CL/F [6]: 30 mL/min/kg
CL/F [7]: 39 mL/min/kg
Drug uptake [8]: 62.89%
dose excreted [9]: 6.74%
dose excreted [10]: 5.88%
half-life [11]: 132 min
half-life [12]: 144 min
Tmax [13]: 30 min
Drug uptake [14]: 61.15%
Ratio AUC [15]: 1.04
CL/F [16]: 23.2 mL/min/kg
Tmax [17]: 30 min
dose excreted [18]: 6.24%
SMILES: Cc1cn([C@H]2C[C@H](N=[N+]=[N-])[C@@H](CO)O2)c(=O)[nH]c1=O [ZIDOVUDINE]

half-life [19]: 78 min
Tmax [20]: 2.5 h
CL/F [21]: 91.5 mL/min/kg
Ratio AUC [22]: 0.99
AUC at 12 h [23]: 1730 ng·h/mL
CL/F [24]: 74.7 mL/min/kg
half-life [25]: 102 min
Cmax [26]: 649 ng/mL
Ratio AUC [27]: 0.67
Tmax [28]: 1 h
Cmax [29]: 499 ng/mL
Tmax [30]: 2 h
Cmax [31]: 514 ng/mL
Ratio AUC [32]: 0.95
half-life [33]: 84 min
Tmax [34]: 2.5 h
Tmax [35]: 1 h
AUC at 12 h [36]: 1330 ng·h/mL
AUC at 12 h [37]: 2090 ng·h/mL
CL/F [38]: 63.5 mL/min/kg
Cmax [39]: 714 ng/mL
half-life [40]: 66 min
SMILES: Nc1nc(N)c2ncn([C@H]3CO[C@@H](CO)O3)c2n1 [AMDOXOVIR]
